Data published in ChEMBL document CHEMBL3526127, “Absorption, elimination, and metabolism of CS-1036, a novel α-amylase inhibitor in rats and monkeys, and the relationship between gastrointestinal distribution and suppression of glucose absorption” (Drug Metab Dispos, 2013).
Values belong to the molecule of their own block, whether it stands above or below them.

What was measured:
[1] = AUC (0 to infinity) in cynomolgus monkey at 10 mg/kg, po administered as single dose by LC-MS/MS method; format: ADME, organism-based, Macaca fascicularis; design: time infinity, dose 10 mg/kg, route oral; conditions: plasma
In short: (§1)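 Fasted male F344 rats (146–185 g) or male cynomolgus monkeys (3.48–4.29 kg), n = 4 per dose, given single iv or oral dose of 0.3, 1.0, 3.0 or 10.0 mg/kg; monkeys dosed with 2-week washouts. Blood sampled to 48 h; plasma stored frozen. LC-MS/MS with deuterated internal standard. Noncompartmental analysis: AUClast by trapezoidal rule; AUC0–inf = AUClast + Ctz/terminal rate constant; mean ± S.D.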

[2] = Oral bioavailability in cynomolgus monkey at 1 mg/kg administered as single dose by LC-MS/MS method; format: ADME, organism-based, Macaca fascicularis; conditions: in vivo
In short: (§2)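 Male F344 rats (146–185 g) and male cynomolgus monkeys (3.48–4.29 kg), n = 4 each, fasted overnight, received single iv or oral doses of 0.3, 1.0, 3.0 or 10.0 mg/kg. Monkeys had 2-week washouts between doses. Plasma was sampled to 48 h and assayed by LC-MS/MS with deuterated internal standard. Noncompartmental analysis: tmax observed; t1/2 by regression on ≥3 terminal log points; Vss = dose·AUMC/(AUC0–inf)²; Foral = oral/iv AUC0–inf at the same dose.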

[3] = AUClast in F344 rat at 3 mg/kg, iv administered as single dose by LC-MS/MS method; format: ADME, organism-based; design: time 0 - last, dose 3 mg/kg, route intravenous; conditions: plasma; in short: as §1
[4] = AUClast in F344 rat at 10 mg/kg, iv administered as single dose by LC-MS/MS method; format: ADME, organism-based; design: time 0 - last, dose 10 mg/kg, route intravenous; conditions: plasma; in short: as §1
[5] = Half life in cynomolgus monkey at 0.3 mg/kg, iv administered as single dose by LC-MS/MS method; format: ADME, organism-based, Macaca fascicularis; design: dose 0.3 mg/kg, route intravenous; conditions: in vivo; in short: as §2
[6] = Tmax in cynomolgus monkey at 10 mg/kg, po administered as single dose by LC-MS/MS method; format: ADME, organism-based, Macaca fascicularis; design: dose 10 mg/kg, route oral; conditions: in vivo; in short: as §2
[7] = AUC (0 to infinity) in cynomolgus monkey at 10 mg/kg, iv administered as single dose by LC-MS/MS method; format: ADME, organism-based, Macaca fascicularis; design: dose 10 mg/kg, route intravenous, time infinity; conditions: plasma; in short: as §1
[8] = Volume of distribution at steady state in F344 rat at 10 mg/kg, iv administered as single dose by LC-MS/MS method; format: ADME, organism-based; design: dose 10 mg/kg, route intravenous; conditions: in vivo, read-out: Vdss; in short: as §2
[9] = Half life in F344 rat at 1 mg/kg, iv administered as single dose by LC-MS/MS method; format: ADME, organism-based; design: dose 1 mg/kg, route intravenous; conditions: in vivo
In short: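 Fasted male F344 rats (146–185 g, n = 4 per dose) received single i.v. CS-1036. Plasma was sampled up to 48 h and analysed by LC-MS/MS. t1/2 came from noncompartmental regression of three or more log-transformed terminal-phase points. Mean ± S.D.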

[10] = Tmax in cynomolgus monkey at 0.3 mg/kg, po administered as single dose by LC-MS/MS method; format: ADME, organism-based, Macaca fascicularis; design: dose 0.3 mg/kg, route oral; conditions: in vivo; in short: as §2
[11] = AUC (0 to infinity) in cynomolgus monkey at 3 mg/kg, po administered as single dose by LC-MS/MS method; format: ADME, organism-based, Macaca fascicularis; design: dose 3 mg/kg, route oral, time infinity; conditions: plasma; in short: as §1
[12] = AUC (0 to infinity) in F344 rat at 3 mg/kg, po administered as single dose by LC-MS/MS method; format: ADME, organism-based; design: time infinity, dose 3 mg/kg, route oral; conditions: plasma; in short: as §1
[13] = AUClast in F344 rat at 10 mg/kg, po administered as single dose by LC-MS/MS method; format: ADME, organism-based; design: time 0 - last, dose 10 mg/kg, route oral; conditions: plasma; in short: as §1
[14] = AUClast in F344 rat at 1 mg/kg, po administered as single dose by LC-MS/MS method; format: ADME, organism-based; design: time 0 - last, dose 1 mg/kg, route oral; conditions: plasma; in short: as §1
[15] = Drug excretion in F344 rat feces at 1 mg/kg, iv administered as single dose after 0 to 168 hrs by scintillation counting method; format: ADME, organism-based; design: dose 1 mg/kg, route intravenous; conditions: in vivo
In short: (§3)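 Fasted F344 rats (152–156 g iv via tail vein; 154–159 g oral; n = 4) received [14C]-labelled drug at 1 mg/kg (41.9 µCi/kg). Animals were kept in metabolic cages; urine and feces were collected to 168 h, and expired CO2 was trapped in 2-aminoethanol/2-methoxyethanol (1:1) to 48 h. Samples were counted by liquid scintillation (feces homogenized). Results are % of dose, mean ± S.D.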

Rattus norvegicus [16] = experiment: Total drug excretion in F344 rat at 1 mg/kg, po administered as single dose after 0 to 48 hrs by scintillation counting method; format: ADME, organism-based; design: dose 1 mg/kg, route oral; conditions: in vivo
In short: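 Fasted F344 rats (n = 4) received [14C]-labelled drug at 1 mg/kg (41.9 µCi/kg), iv via tail vein or oral. They were housed in metabolic cages. Urine and feces were collected to 168 h, and expired CO2 was trapped in 2-aminoethanol/2-methoxyethanol to 48 h. Radioactivity was counted by liquid scintillation, feces after homogenization. Results are % of dose.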

[17] = Drug excretion in F344 rat urine at 1 mg/kg, po administered as single dose after 0 to 168 hrs by scintillation counting method; format: ADME, organism-based; design: dose 1 mg/kg, route oral; conditions: in vivo; in short: as §3
Rattus norvegicus [18] = experiment: Total drug excretion in bile duct cannulated F344 rat at 1 mg/kg, iv administered as single dose after 0 to 48 hrs by scintillation counting method; format: ADME, organism-based; design: dose 1 mg/kg, route intravenous; conditions: in vivo
In short: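 Under ether anesthesia, the common bile duct of fasted F344 rats was cannulated. After recovery, rats received 1 mg/kg (41.9 µCi/kg) of the 14C-labelled compound iv or by oral gavage (n = 4). They were kept in Bollman cages, and bile was collected at 0–6, 6–24, 24–30 and 30–48 h at 4°C. Radioactivity was measured by liquid scintillation counting as % of dose.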

[19] = Drug excretion in F344 rat urine at 1 mg/kg, po administered as single dose after 24 hrs by scintillation counting method; format: ADME, organism-based; design: dose 1 mg/kg, route oral; conditions: in vivo
In short: (§4)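 [14C]-labelled drug (1 mg/kg, 42.2 µCi/kg) was given orally to fasted F344 rats (164–168 g, n = 3). Urine and feces were collected to 24 h; feces were homogenized in 9 volumes of water, combusted and counted. Parent fraction came from the excreted radioactivity times the radio-HPLC (HILIC) peak-area ratio; mean ± S.D.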

[20] = Drug excretion in F344 rat feces at 1 mg/kg, po administered as single dose after 24 hrs by scintillation counting method; format: ADME, organism-based; design: dose 1 mg/kg, route oral; conditions: in vivo; in short: as §4
[21] = Ratio of drug level in blood to plasma in F344 rat after 5 mins; format: ADME
[22] = Ratio of drug level in blood to plasma in human after 5 mins; format: ADME
[23] = Drug metabolism in po dosed F344 rat urine assessed as 1,4-dideoxy-1,4-imino-D-arabinitol formation by LC-MS/MS method; format: ADME, organism-based; conditions: in vivo
Cynomolgus monkey [24] = experiment: Total drug excretion in cynomolgus monkey at 3 mg/kg, iv administered as single dose after 0 to 336 hrs by scintillation counting method; format: ADME, organism-based, Macaca fascicularis; design: dose 3 mg/kg, route intravenous; conditions: in vivo
In short: (§5)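 Fasted male cynomolgus monkeys (n = 4) were dosed with 14C-labelled drug at 3 mg/kg, iv via saphenous vein (191 µCi/kg) or orally by stomach catheter (156.5 µCi/kg). Urine, feces and cage-wash water were collected to 336 h. Radioactivity was measured by liquid scintillation counting, with feces homogenized in water, and expressed as % of dose.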

Cynomolgus monkey [25] = experiment: Total drug excretion in cynomolgus monkey at 3 mg/kg, po administered as single dose after 0 to 336 hrs by scintillation counting method; format: ADME, organism-based, Macaca fascicularis; design: dose 3 mg/kg, route oral; conditions: in vivo; in short: as §5
[26] = Drug metabolism in monkey intestinal S9 fractions at 0.42 uCi/ml assessed as metabolite formation in presence of NADPH after 1 hr at 37 degC by LC-MS/MS method; conditions: cynomolgus monkey, s9, 1 h

AUC(0-inf) [1]: 894 ng·h/mL
bioavailability [2]: 0.983%
AUC(0-t) [3]: 18700 ng·h/mL
AUC(0-t) [4]: 53000 ng·h/mL
half-life [5]: 2.51 h
Tmax [6]: 1.75 h
AUC(0-inf) [7]: 74500 ng·h/mL
Vd [8]: 0.222 L/kg
half-life [9]: 18.4 h
Tmax [10]: 1.75 h
AUC(0-inf) [11]: 191 ng·h/mL
AUC(0-inf) [12]: 325 ng·h/mL
AUC(0-t) [13]: 1050 ng·h/mL
AUC(0-t) [14]: 110 ng·h/mL
SMILES: C[C@H]1O[C@@H](O[C@H]2[C@H](O)[C@@H](O)[C@@H](O[C@H]3[C@H](O)CN[C@@H]3CO)O[C@@H]2CO)[C@H](O)[C@@H](O)[C@@H]1O

Drug excretion [15]: 17.82%
Drug excretion (Rattus norvegicus [16]): 93.26%
Drug excretion [17]: 15.32%
Drug excretion (Rattus norvegicus [18]): 0.37%
Drug excretion [19]: 1.4%
Drug excretion [20]: 70.3%
blood plasma ratio at 5 min [21]: 0.575
blood plasma ratio at 5 min [22]: 0.521
Drug metabolism [23]: metabolite_detected
Drug excretion (Cynomolgus monkey [24]): 96.29%
Drug excretion (Cynomolgus monkey [25]): 95.15%
Drug metabolism [26]: metabolite_not_detected
SMILES: C[C@H]1O[C@@H](O[C@H]2[C@H](O)[C@@H](O)[C@@H](O[14C@H]3[14C@H](O)[14CH2]N[14C@@H]3[14CH2]O)O[C@@H]2CO)[C@H](O)[C@@H](O)[C@@H]1O
